From ChEMBL document CHEMBL5724801, “EUbOPEN Chemogenomics Library - Multiplex” (2024)
“And” between values parts separate entries of the source, which are not always exact repeats. Equal entries are not always repeated.

Test system: HEK-293T
Assay: Multiplex assay against HEK293T
Format: toxicity, cell-based
Conditions: human
Outline: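 With compound added, live cells were imaged on a CQ1 microscope at 37°C and 5% CO2; staining with Hoechst33342, BioTracker Green Microtubule Cytoskeleton Dye, MitoTracker Red and Annexin V Alexa Fluor 680 had been done at seeding. The CellPathfinder machine-learning gating scheme split cells into Hoechst high-intensity objects or normal cells, normal cells into healthy, pyknosed or fragmented nuclei, and pyknosed cells into mitotic or apoptotic. The tubulin, mitochondrial-mass and membrane-permeability phenotypes are per cents of healthy-nucleus cells.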

[1] = 12 h, 1 µM, compound concentration 1 uM
[2] = 12 h, 10 µM, compound concentration 10 uM
[3] = 24 h, 1 µM, compound concentration 1 uM
[4] = 24 h, 10 µM, compound concentration 10 uM
[5] = 48 h, 1 µM, compound concentration 1 uM
[6] = 48 h, 10 µM, compound concentration 10 uM

Compound: CN1CCN(c2nc3cc(C(F)(F)F)ccc3n3cccc23)CC1.O=C(O)/C=C\C(=O)O.O=C(O)/C=C\C(=O)O
- Population Apoptotic (%) [1]: 37% and 53%
- Population Fragmented Nuclei (%) [1]: 5% and 8%
- Population Healthy Nuclei (%) [1]: 80% and 77%
- Population Hoechst High Intensity Objects (%) [1]: 10% and 5%
- Population Membrane Permeable-Phenotype (%) [1]: 0%
- Population Mitochondria Different-Phenotype (%) [1]: 48% and 76%
- Population Mitotic Cells (%) [1]: 62% and 46%
- Population Normal (%) [1]: 89% and 94%
- Population Pyknosed Nuclei (%) [1]: 13% and 14%
- Population Tubulin-Different-Phenotype (%) [1]: 33% and 35%
- Total Cell Count [1]: 438 and 332
- Population Apoptotic (%) [2]: 68% and 64%
- Population Fragmented Nuclei (%) [2]: 7% and 5%
- Population Healthy Nuclei (%) [2]: 76%
- Population Hoechst High Intensity Objects (%) [2]: 14% and 9%
- Population Membrane Permeable-Phenotype (%) [2]: 0%
- Population Mitochondria Different-Phenotype (%) [2]: 73% and 89%
- Population Mitotic Cells (%) [2]: 31% and 35%
- Population Normal (%) [2]: 85% and 90%
- Population Pyknosed Nuclei (%) [2]: 15% and 18%
- Population Tubulin-Different-Phenotype (%) [2]: 64% and 66%
- Total Cell Count [2]: 396 and 286
- Population Apoptotic (%) [3]: 33% and 54%
- Population Fragmented Nuclei (%) [3]: 9% and 6%
- Population Healthy Nuclei (%) [3]: 81% and 83%
- Population Hoechst High Intensity Objects (%) [3]: 6%
- Population Membrane Permeable-Phenotype (%) [3]: 1% and 0%
- Population Mitochondria Different-Phenotype (%) [3]: 30% and 50%
- Population Mitotic Cells (%) [3]: 66% and 45%
- Population Normal (%) [3]: 93%
- Population Pyknosed Nuclei (%) [3]: 9% and 10%
- Population Tubulin-Different-Phenotype (%) [3]: 24% and 25%
- Total Cell Count [3]: 557 and 390
- Population Apoptotic (%) [4]: 41% and 63%
- Population Fragmented Nuclei (%) [4]: 8% and 10%
- Population Healthy Nuclei (%) [4]: 77% and 78%
- Population Hoechst High Intensity Objects (%) [4]: 9% and 7%
- Population Membrane Permeable-Phenotype (%) [4]: 0%
- Population Mitochondria Different-Phenotype (%) [4]: 65% and 79%
- Population Mitotic Cells (%) [4]: 58% and 36%
- Population Normal (%) [4]: 90% and 92%
- Population Pyknosed Nuclei (%) [4]: 13% and 10%
- Population Tubulin-Different-Phenotype (%) [4]: 62% and 58%
- Total Cell Count [4]: 490 and 378
- Population Apoptotic (%) [5]: 20% and 37%
- Population Fragmented Nuclei (%) [5]: 13%
- Population Healthy Nuclei (%) [5]: 78% and 79%
- Population Hoechst High Intensity Objects (%) [5]: 3% and 5%
- Population Membrane Permeable-Phenotype (%) [5]: 2% and 0%
- Population Mitochondria Different-Phenotype (%) [5]: 17% and 42%
- Population Mitotic Cells (%) [5]: 79% and 62%
- Population Normal (%) [5]: 96% and 94%
- Population Pyknosed Nuclei (%) [5]: 7%
- Population Tubulin-Different-Phenotype (%) [5]: 17% and 21%
- Total Cell Count [5]: 915 and 535
- Population Apoptotic (%) [6]: 50% and 52%
- Population Fragmented Nuclei (%) [6]: 15% and 11%
- Population Healthy Nuclei (%) [6]: 75% and 77%
- Population Hoechst High Intensity Objects (%) [6]: 10% and 12%
- Population Membrane Permeable-Phenotype (%) [6]: 2% and 0%
- Population Mitochondria Different-Phenotype (%) [6]: 41% and 65%
- Population Mitotic Cells (%) [6]: 50% and 47%
- Population Normal (%) [6]: 89% and 87%
- Population Pyknosed Nuclei (%) [6]: 8% and 10%
- Population Tubulin-Different-Phenotype (%) [6]: 44% and 56%
- Total Cell Count [6]: 672 and 472

Compound: CN1CCN(c2ccc(Nc3c4ccccc4nc4ccccc34)cc2)CC1.Cl.Cl.O
- Population Apoptotic (%) [1]: 42% and 55%
- Population Fragmented Nuclei (%) [1]: 7% and 4%
- Population Healthy Nuclei (%) [1]: 81% and 90%
- Population Hoechst High Intensity Objects (%) [1]: 3% and 1%
- Population Membrane Permeable-Phenotype (%) [1]: 0%
- Population Mitochondria Different-Phenotype (%) [1]: 50% and 59%
- Population Mitotic Cells (%) [1]: 57% and 45%
- Population Normal (%) [1]: 96% and 98%
- Population Pyknosed Nuclei (%) [1]: 11% and 5%
- Population Tubulin-Different-Phenotype (%) [1]: 28% and 20%
- Total Cell Count [1]: 411 and 364
- Population Apoptotic (%) [2]: 100%
- Population Fragmented Nuclei (%) [2]: 24% and 40%
- Population Healthy Nuclei (%) [2]: 74% and 58%
- Population Hoechst High Intensity Objects (%) [2]: 1% and 0%
- Population Membrane Permeable-Phenotype (%) [2]: 0%
- Population Mitochondria Different-Phenotype (%) [2]: 99% and 100%
- Population Mitotic Cells (%) [2]: 0%
- Population Normal (%) [2]: 98% and 99%
- Population Pyknosed Nuclei (%) [2]: 1%
- Population Tubulin-Different-Phenotype (%) [2]: 97% and 92%
- Total Cell Count [2]: 234 and 194
- Population Apoptotic (%) [3]: 42% and 46%
- Population Fragmented Nuclei (%) [3]: 9%
- Population Healthy Nuclei (%) [3]: 84% and 86%
- Population Hoechst High Intensity Objects (%) [3]: 2% and 0%
- Population Membrane Permeable-Phenotype (%) [3]: 0%
- Population Mitochondria Different-Phenotype (%) [3]: 40% and 44%
- Population Mitotic Cells (%) [3]: 57% and 53%
- Population Normal (%) [3]: 97% and 99%
- Population Pyknosed Nuclei (%) [3]: 5% and 4%
- Population Tubulin-Different-Phenotype (%) [3]: 14% and 12%
- Total Cell Count [3]: 455 and 362
- Population Apoptotic (%) [4]: 100%
- Population Fragmented Nuclei (%) [4]: 28% and 45%
- Population Healthy Nuclei (%) [4]: 69% and 53%
- Population Hoechst High Intensity Objects (%) [4]: 2% and 0%
- Population Membrane Permeable-Phenotype (%) [4]: 0%
- Population Mitochondria Different-Phenotype (%) [4]: 100%
- Population Mitotic Cells (%) [4]: 0%
- Population Normal (%) [4]: 97% and 99%
- Population Pyknosed Nuclei (%) [4]: 2% and 0%
- Population Tubulin-Different-Phenotype (%) [4]: 92% and 91%
- Total Cell Count [4]: 247 and 206
- Population Apoptotic (%) [5]: 45% and 60%
- Population Fragmented Nuclei (%) [5]: 11% and 10%
- Population Healthy Nuclei (%) [5]: 82% and 85%
- Population Hoechst High Intensity Objects (%) [5]: 3% and 1%
- Population Membrane Permeable-Phenotype (%) [5]: 0%
- Population Mitochondria Different-Phenotype (%) [5]: 30% and 36%
- Population Mitotic Cells (%) [5]: 54% and 40%
- Population Normal (%) [5]: 96% and 98%
- Population Pyknosed Nuclei (%) [5]: 6% and 3%
- Population Tubulin-Different-Phenotype (%) [5]: 16% and 12%
- Total Cell Count [5]: 581 and 411
- Population Apoptotic (%) [6]: 100% and 66%
- Population Fragmented Nuclei (%) [6]: 34% and 52%
- Population Healthy Nuclei (%) [6]: 56% and 46%
- Population Hoechst High Intensity Objects (%) [6]: 11% and 5%
- Population Membrane Permeable-Phenotype (%) [6]: 0%
- Population Mitochondria Different-Phenotype (%) [6]: 100% and 99%
- Population Normal (%) [6]: 88% and 94%
- Population Pyknosed Nuclei (%) [6]: 9% and 1%
- Population Tubulin-Different-Phenotype (%) [6]: 88% and 89%
- Total Cell Count [6]: 318 and 272
